In ChEMBL document CHEMBL1138186, “Dynamic pharmacophore model optimization: identification of novel HIV-1 integrase inhibitors” (J Med Chem, 2006):

Experiments:
[1] = molecular target: T1, Human immunodeficiency virus type 1 integrase (Human immunodeficiency virus 1, UniProt Q7ZJM1); assay: Inhibition of 3'-processing activity of HIV1 integrase
Outline: (§1)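 Then 20 nM 5′-32P-labeled 21-mer oligonucleotide added for 1 h. Quenched with formamide loading dye. % inhibition from 19-mer (3′-processing) or strand transfer product fractions versus DNA-alone and DNA+IN controls. IC50 from log concentration versus % inhibition plot.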

[2] = molecular target: T1, Human immunodeficiency virus type 1 integrase; assay: Inhibition of strand transfer activity of HIV1 integrase; outline: as §1

T1 sequence (Q7ZJM1 whole entry): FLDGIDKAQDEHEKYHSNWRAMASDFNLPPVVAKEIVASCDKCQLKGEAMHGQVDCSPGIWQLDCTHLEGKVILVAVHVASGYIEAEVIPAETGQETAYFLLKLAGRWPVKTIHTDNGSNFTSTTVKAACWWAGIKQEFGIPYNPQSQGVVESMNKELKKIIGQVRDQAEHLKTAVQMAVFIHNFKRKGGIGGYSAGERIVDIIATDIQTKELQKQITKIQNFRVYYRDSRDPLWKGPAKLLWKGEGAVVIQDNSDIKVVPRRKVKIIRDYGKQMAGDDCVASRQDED

IC50 [1]	IC50 [2]	Structure (SMILES)
100 µM	23 µM	COCCCNS(=O)(=O)c1ccc(Oc2cc(O)c3c(c2O)C(=O)c2ccccc2C3=O)cc1
> 1000 µM	630 µM	COc1ccc(C(=O)C2=C(O)C(=O)N(CCN3CCNCC3)C2c2ccccc2F)cc1 (centres undefined)
> 1000 µM	> 1000 µM	O=C(C1=C(O)C(=O)N(CCCN2CCOCC2)C1c1ccccc1F)c1ccc(F)cc1 (centres undefined)
> 100 µM	> 100 µM	COc1cccc2cc(-c3csc(Nc4cccc(O)c4)n3)c(=O)oc12
> 100 µM	> 100 µM	O=C(O)CCC(=O)Nc1ccc(Cl)c(NC(=O)Cc2ccccc2)c1
> 100 µM	> 100 µM	COc1ccc(C2C(C(=O)c3ccccc3)=C(O)C(=O)N2CCCO)cc1OC (centres undefined)
> 100 µM	> 100 µM	CN(C)CCCN1C(=O)C(O)=C(C(=O)c2cccs2)C1c1cccs1 (centres undefined)
> 100 µM	> 100 µM	NCCCCCCNC(=O)c1c(O)oc2ccccc2c1=O
> 100 µM	> 100 µM	O=C(NCCCO)c1ccc(CSc2nc(O)c3c4c(sc3n2)CCC4)cc1
> 100 µM	> 100 µM	O=C(O)CCC(=O)Nc1ccc(S(=O)(=O)Nc2ccc(F)cc2)cc1
> 1000 µM	> 1000 µM	Cc1ccc(C(=O)C2=C(O)C(=O)N(CCN(C)C)C2c2ccccc2F)cc1 (centres undefined)
> 100 µM	> 100 µM	CCOC(=O)c1c(NC(=O)CC2Sc3ccc(C(F)(F)F)cc3NC2=O)sc2c1CCCC2 (centres undefined)
850 µM	350 µM	O=c1oc2c(CN(CCO)CCO)c(O)ccc2cc1-c1nc2ccccc2s1
> 100 µM	40 µM	CCOC(=O)C1=C(O)/C(=C\c2ccc(CNC(=O)C(=O)Nc3ccccc3)o2)N=C1C
> 100 µM	> 100 µM	COc1cc(C(c2c[nH]c3ccccc23)c2c[nH]c3ccccc23)ccc1OCC(=O)O
53 µM	10 µM	Oc1ccc(C(c2c[nH]c3ccccc23)c2c[nH]c3ccccc23)cc1O
> 1000 µM	395 µM	COc1ccc(C2C(C(=O)c3ccco3)=C(O)C(=O)N2CCN2CCOCC2)c(OC)c1 (centres undefined)
> 1000 µM	> 1000 µM	CCN(CC)CCN1C(=O)C(O)=C(C(=O)c2ccccc2)C1c1ccc(OC)cc1OC (centres undefined)
> 1000 µM	> 1000 µM	COc1ccc(C2C(C(=O)c3ccc(F)cc3)=C(O)C(=O)N2CCN(C)C)cc1OC (centres undefined)
> 100 µM	> 100 µM	COC(=O)c1c(NC(=O)CC2Nc3ccccc3NC2=O)sc2c1CCCC2 (centres undefined)
90 µM	56 µM	CCOC(=O)c1c(NC(=O)c2cc3ccccc3oc2=O)sc(C(N)=O)c1C
18 µM	9 µM	NCCCNc1ccc2c3c(nn2CCNCCO)-c2c(O)ccc(O)c2C(=O)c13 [PIROXANTRONE]
